Laboratory results published in the EternaBench riboswitch data.

System: MS2 coat protein
Test: apparent Kd, MS2 coat protein; higher = weaker binding; RNA-MaP array; FMN 200 µM where present
Summary of the method: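 Designs on Illumina sequencing-chip clusters, transcribed by stalled E. coli RNA polymerase, were exposed to SNAP-549-labelled MS2 coat protein in doubling steps from 0.7 or 1.5 nM up to 3 µM, without and then with constant ligand. The buffer held 100 mM Tris-HCl pH 7.5, 80 mM KCl, 4 mM MgCl2, BSA, DTT, yeast tRNA and Tween-20. Apparent Kd values are medians of filtered per-cluster binding-curve fits to green signal normalised to red-channel RNA signal and control-cluster median Fmax.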

[1] = designed as: OFF switch for flavin mononucleotide, no ligand
[2] = ligand present: flavin mononucleotide, designed as: OFF switch for flavin mononucleotide
[3] = designed as: ON switch for flavin mononucleotide, no ligand
[4] = ligand present: flavin mononucleotide, designed as: ON switch for flavin mononucleotide

With “AAUAACAGAGGAUAUACUAUUUUAUGUGUUUGUUGUUUUGAACAUGAGGAUCACCCAUGUAGAAGGCUGAAUGA” the “apparent Kd” value [1] was 28.8 nM and the “apparent Kd” value [2] was 30.7 nM.
For “AAUAACAGAGGAUAUACUGUUUUAUGUGUUUAUUGUUUUAAACAUGAGGAUCACCCAUGUAGAAGGCUGAAUAA”, the “apparent Kd” value [1] was 27.4 nM and the “apparent Kd” value [2] was 27.8 nM.
“AAUAACAGAGGAUAUACUGUUUUAUGUGUUUGUUAUUUUGAACAUGAGGAUCACCCAUGUAGAAGGCUGAUUGA” was tested, and the “apparent Kd” value [1] was 50 nM and the “apparent Kd” value [2] was 44.9 nM.
“AAUAAGCAAGGAUAUACGACGCAGAGCGUCAGUGGGCGAUGACAUGAGGAUCACCCAUGUAGAAGGUGCACAUC” was tested, and the “apparent Kd” value [1] was 93.9 nM and the “apparent Kd” value [2] was 208 nM.
With “AAUAUGAGCUGGAAUAUAAACCUGACAUGAGGAUCACCCAUGUAGGAUAUCAGCACGAUAAGUGCUGAGAAGGACAACCAGCUC” the “apparent Kd” value [1] was 14 nM and the “apparent Kd” value [2] was 14.5 nM.
In the case of “AAUAUGUUGCAGAAGGUUAUAUUUAUAACGUUCCUCAUGACAUGAGGAUCACCCAUGUAAUUGUUGAAGGAUAUGCAAUAUAUU”, the “apparent Kd” value [1] is reported as 5.41 nM and the “apparent Kd” value [2] is reported as 5.62 nM.
With “AAUAUGUUGCAGAAGGUUAUAUUUUUUUAGUACCUCAUUACAUGAGGAUCACCCAUGUAAAUGAUGAAGGAUAUGCAAUAUAUU” the “apparent Kd” value [1] was 19.3 nM and the “apparent Kd” value [2] was 16.4 nM.
For “AAUAUGUUGCAGAAGGUUAUAUUUUUUUCGUACCUCAUGACAUGAGGAUCACCCAUGUAUUUGUUGAAGGAUAUGCAAUAUAUU”, the “apparent Kd” value [1] was 21.5 nM and the “apparent Kd” value [2] was 17.7 nM.
With “AAUCAGCGGAACUUGACAUCCCUACAUGAGGAUCACCCAUGUCAGGAUAUAUGCUCUCGAGCUGCAUAGAAGGGACAUAGUGGG” the “apparent Kd” value [1] was 50.6 nM and the “apparent Kd” value [2] was 71.3 nM.
“AAUCGAUGAUCAGGAUAUGUGGAGCCUCUAAGCGAAGAGGCGUACAUGAGGAUCACCCAUGUGACACAGAAGGGAUACAUGCGG” was tested, and the “apparent Kd” value [3] was 64.2 nM and the “apparent Kd” value [4] was 8.2 nM.
In the case of “AAUCUGUCGGUAGGAUAUCAGUUUGGAGAGCCGACAUGAGGAUCACCCAUGUACAGAAUCAAGGGUGAGAAGGACCGGGUAGUU”, the “apparent Kd” value [3] is reported as 90.7 nM and the “apparent Kd” value [4] is reported as 78.6 nM.
For “AAUGAUUGAUGAGGAUAUUGUGGUGAAACACGACGAGAAGGCAUAUGUCACAUGAGGAUCACCCAUGUGAGCUUUGUGGAUAUA”, the “apparent Kd” value [1] was 25 nM and the “apparent Kd” value [2] was 28.9 nM.
In the case of “AAUGGCAUAGAGAAGGCGCCGCAGCUCUUCCUCCCAUCCCAACGACAUGAGGAUCACCCAUGUAGCGAGGAUAUCUAUACCGUU”, the “apparent Kd” value [1] is reported as 6.91 nM and the “apparent Kd” value [2] is reported as 14.1 nM.
For “AAUUAACAUGAGGAUCACCCAUGUGAGGAUAUGGUAUUAUUUGGACAGUUAUGAUAUACCAGAAGGCACAUAUA”, the “apparent Kd” value [1] was 63.4 nM and the “apparent Kd” value [2] was 108 nM.
In the case of “AAUUAAUUAAUACAUGAGGAUCACCCAUGUAAUUAUUAGAUCAAGGAUAUCAGCUCGAAUAGAGCUGAGAAGGUGAUCACAUGU”, the “apparent Kd” value [3] is reported as 475 nM and the “apparent Kd” value [4] is reported as 111 nM.
In the case of “AAUUAGGUCACAGGAUAUACAACAUCCAUAGCUGUAGAAGGGUGUCAAAAUAAUAUCUGACAUGAGGAUCACCCAUGUUUCCAC”, the “apparent Kd” value [3] is reported as 15.8 nM and the “apparent Kd” value [4] is reported as 12.7 nM.
For “AAUUAGGUCACAGGAUAUACUUCAUCCAUAGAUGUAGAAGGGUGUCAGAAUAAUUUCUUACAUGAGGAUCACCCAUGUUUCCAC”, the “apparent Kd” value [3] was 108 nM and the “apparent Kd” value [4] was 48.1 nM.
With “AAUUAUAUACAGAAGGAGUUAUUUAGAGGAUUACUAGGAUAUGUUCACAUGAGGAUCACCCAUGUCAUAUUGGGAUUUAUUAUU” the “apparent Kd” value [1] was 18 nM and the “apparent Kd” value [2] was 24 nM.
In the case of “AAUUCGCGAGGAUAUACAUGAGGAUCACCCAUGUGUGUACGCAUGCACUUCAUAGGUUGUAGAAGGCGUGAGAU”, the “apparent Kd” value [1] is reported as 19.7 nM and the “apparent Kd” value [2] is reported as 29.4 nM.
For “AAUUGACACGUAGGAUAUCGCUCUAUUUUAACACGAGAAGGACGUACAUGAGGAUCACCCAUGUUUAAUGGUGUAGAUAAGUUG”, the “apparent Kd” value [1] was 105 nM and the “apparent Kd” value [2] was 228 nM.
For “AAUUGGAACUAAGGAUAUCUGUAUUUUGUUGAAACAUGAGGAUCACCCAUGUUCAUGAAAUUAUAGGAGAAGGUAGAUCCAUAA”, the “apparent Kd” value [3] was 5 nM and the “apparent Kd” value [4] was 4.6 nM.
In the case of “AAUUGGAUCCAGAAGGCAUGGACGACCCGUCACAUUAACAUGAGGAUCACCCAUGUAAAAAUACAUGAGGAUAUGGAUCCUAAA”, the “apparent Kd” value [3] is reported as 41.3 nM and the “apparent Kd” value [4] is reported as 7.43 nM.
With “AAUUGGAUGCAGAAGGCAUGGACGACUCGUCAAAUUAACAUGAGGAUCACCCAUGUCAAAAGACAUGAGGAUAUGCAUCCUAAA” the “apparent Kd” value [3] was 189 nM and the “apparent Kd” value [4] was 12.6 nM.
“AAUUGGAUGCAGAAGGCAUGGACGACUCGUCACAUUAACAUGAGGAUCACCCAUGUAAAAUAACAUGAGGAUAUGCAUCCUAAA” was tested, and the “apparent Kd” value [3] was 9.81 nM and the “apparent Kd” value [4] was 6.15 nM.
With “AAUUUACAGCUAGGAUAUACAUGAGGAUCACCCAUGUAAUGAUUGGAUCUUAUGAUCGUAUCAGUGUAGAAGGAGCAAAUAAGA” the “apparent Kd” value [1] was 13.4 nM and the “apparent Kd” value [2] was 28.4 nM.
In the case of “AAUUUACAUGAGGAUCACCCAUGUCAGGAUAUGGUUUUAUUUUUUUCUUUUCUUGAUUCCAGAAGGGACAGCUA”, the “apparent Kd” value [1] is reported as 127 nM and the “apparent Kd” value [2] is reported as 68.3 nM.
“ACAAAUUAGUGAGGAUAUGCUAAAUUUAUAACAGCAGAAGGCACAAACCUCAAGACAUGAGGAUCACCCAUGUGGAAUAUAGAU” was tested, and the “apparent Kd” value [1] was 68 nM and the “apparent Kd” value [2] was 139 nM.
